Experiments:
Format in all cases: cell-based
[1] = Cytotoxicity against mouse BMDC cells up to 10 uM after overnight incubation by MTT assay
Method in brief: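 BMDC (10^5/well) incubated 18 h with graded concentrations alongside 0.5% DMSO vehicle and MPLA 1 μg/mL; cells lysed after overnight MTT incubation, absorbance 570 nm minus 650 nm reference. Triplicates, mean ± SEM, two independent experiments.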

[2] = target: Toll-like receptor 4 (Homo sapiens) (UniProt O00206); test: Activation of TLR4 in human PBMC cells assessed as AUC of IL8 release at 10 uM after 18 hrs by ELISA relative to N-cyclohexyl-2-(4-oxo-3-phenyl-4,5-dihydro-3H-pyrimido[5,4-b]indol-2-ylthio)acetamide
Sequence of Toll-like receptor 4 (Homo sapiens) (O00206 whole entry): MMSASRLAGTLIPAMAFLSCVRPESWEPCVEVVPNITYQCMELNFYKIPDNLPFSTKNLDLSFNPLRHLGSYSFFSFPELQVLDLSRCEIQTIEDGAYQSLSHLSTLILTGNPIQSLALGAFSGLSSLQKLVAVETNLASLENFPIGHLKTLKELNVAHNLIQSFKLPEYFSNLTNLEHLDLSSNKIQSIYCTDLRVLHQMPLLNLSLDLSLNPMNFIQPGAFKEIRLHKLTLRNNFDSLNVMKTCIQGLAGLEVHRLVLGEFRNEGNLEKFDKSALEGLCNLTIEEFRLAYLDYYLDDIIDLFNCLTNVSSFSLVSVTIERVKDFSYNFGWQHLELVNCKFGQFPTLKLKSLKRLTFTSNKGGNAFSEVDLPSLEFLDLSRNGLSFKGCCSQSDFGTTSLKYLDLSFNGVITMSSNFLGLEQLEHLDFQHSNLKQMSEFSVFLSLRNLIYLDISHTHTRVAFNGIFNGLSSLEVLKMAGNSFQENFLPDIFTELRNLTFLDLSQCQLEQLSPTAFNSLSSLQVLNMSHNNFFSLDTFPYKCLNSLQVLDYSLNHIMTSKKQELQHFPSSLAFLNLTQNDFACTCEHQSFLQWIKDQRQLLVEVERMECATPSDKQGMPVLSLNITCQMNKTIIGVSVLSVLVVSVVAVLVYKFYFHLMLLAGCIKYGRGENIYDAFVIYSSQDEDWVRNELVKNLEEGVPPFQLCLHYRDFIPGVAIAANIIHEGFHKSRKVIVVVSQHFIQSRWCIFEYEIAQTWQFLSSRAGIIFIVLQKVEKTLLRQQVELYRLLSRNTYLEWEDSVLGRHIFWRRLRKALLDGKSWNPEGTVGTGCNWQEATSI
Method in brief: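 Human PBMC from buffy coats, 1 × 10^6/mL in complete RPMI, 18 h at 37 °C, 5% CO2 with compound at 10 μM; IL-8 in supernatant by ELISA, normalized to reference hit set at 100. LPS 10 ng/mL positive control.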

[3] = target: T1, Toll-like receptor 4 (Mus musculus) (UniProt Q9QUK6); test: Activation of mouse TLR4 transfected in HEK293 cells after 18 hrs by SEAP assay relative to N-cyclohexyl-2-(4-oxo-3-phenyl-4,5-dihydro-3H-pyrimido[5,4-b]indol-2-ylthio)acetamide
T1 sequence (whole entry): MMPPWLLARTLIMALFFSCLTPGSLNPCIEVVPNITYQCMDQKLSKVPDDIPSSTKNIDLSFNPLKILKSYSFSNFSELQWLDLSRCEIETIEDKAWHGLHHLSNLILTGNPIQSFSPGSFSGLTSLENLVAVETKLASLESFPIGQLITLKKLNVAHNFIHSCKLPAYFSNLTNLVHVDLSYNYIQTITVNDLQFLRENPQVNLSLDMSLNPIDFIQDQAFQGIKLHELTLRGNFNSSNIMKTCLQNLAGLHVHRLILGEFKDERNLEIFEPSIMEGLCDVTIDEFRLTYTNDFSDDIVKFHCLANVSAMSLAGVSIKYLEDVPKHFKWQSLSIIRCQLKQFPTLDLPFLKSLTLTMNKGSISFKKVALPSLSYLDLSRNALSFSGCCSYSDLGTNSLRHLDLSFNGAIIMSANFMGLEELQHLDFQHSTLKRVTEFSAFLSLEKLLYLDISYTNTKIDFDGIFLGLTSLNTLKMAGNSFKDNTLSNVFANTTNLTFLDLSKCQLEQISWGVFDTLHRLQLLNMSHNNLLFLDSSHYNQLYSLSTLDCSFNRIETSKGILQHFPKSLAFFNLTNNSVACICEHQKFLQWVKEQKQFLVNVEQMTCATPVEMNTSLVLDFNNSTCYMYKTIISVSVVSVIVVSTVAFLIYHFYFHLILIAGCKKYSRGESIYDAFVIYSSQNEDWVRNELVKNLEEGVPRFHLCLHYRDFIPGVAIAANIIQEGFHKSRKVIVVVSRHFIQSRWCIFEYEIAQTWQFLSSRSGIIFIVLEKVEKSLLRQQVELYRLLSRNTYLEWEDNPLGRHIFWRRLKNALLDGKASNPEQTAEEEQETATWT
Method in brief: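 Mouse TLR4 HEK-Blue cells (2.5 × 10^4/well) given titrated doses 312 nM–10 μM for 18 h, 0.5% DMSO vehicle; SEAP at 630 nm. Percent-activity curves, AUC by trapezoid method, normalized to reference hit set at 100. LPS 10 ng/mL control.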

[4] = target: Toll-like receptor 4 (Homo sapiens) (UniProt O00206); test: Activation of human TLR4 transfected in HEK293 cells after 18 hrs by SEAP assay relative to N-cyclohexyl-2-(4-oxo-3-phenyl-4,5-dihydro-3H-pyrimido[5,4-b]indol-2-ylthio)acetamide; set-up: concentration or dose not given beside the values
Method in brief: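 Human TLR4 HEK-Blue cells (2.5 × 10^4/well) given compound at 10 μM for 18 h, 0.5% DMSO vehicle; SEAP in supernatant read at 630 nm, normalized to reference hit set at 100. LPS 10 ng/mL positive control.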

[5] = target: T1, Toll-like receptor 4 (Mus musculus); test: Activation of TLR4 in C57BL/6 mouse BMDC cells assessed as AUC of IP10 release at 5 uM after 18 hrs by ELISA relative to N-cyclohexyl-2-(4-oxo-3-phenyl-4,5-dihydro-3H-pyrimido[5,4-b]indol-2-ylthio)acetamide
[6] = target: T1, Toll-like receptor 4 (Mus musculus); test: Activation of TLR4 in C57BL/6 mouse BMDC cells assessed as AUC of IL6 release after 18 hrs by ELISA relative to N-cyclohexyl-2-(4-oxo-3-phenyl-4,5-dihydro-3H-pyrimido[5,4-b]indol-2-ylthio)acetamide
Method in brief: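 C57BL/6 bone marrow DC, 10^5 cells/well in RPMI-10% FCS, 18 h at 37 °C with titrated doses 312 nM–10 μM; supernatant IL-6 by ELISA. Each curve converted to percent activity (background subtracted, plate-adjusted), AUC by trapezoid method, normalized to reference hit set at 100 per experiment. LPS 10 ng/mL positive control; 0.5% DMSO vehicle.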

| SMILES | Activity [2] [%] | Activity [3] [%] | Activity [4] [%] | Activity [5] [%] | Activity [6] [%] | Activity [1] |
| --- | --- | --- | --- | --- | --- | --- |
| CCCn1c2ccccc2c2nc(SCC(=O)NC3CCCCC3)n(-c3ccccc3)c(=O)c21 |  |  |  |  |  | Non-toxic |
| CC(C)(C)CCNC(=O)CSc1nc2c([nH]c3ccccc32)c(=O)n1-c1ccccc1 | 95 | 126 | 72 | 85 | 99 |  |
| Cc1cccc(NC(=O)CSc2nc3c([nH]c4ccccc43)c(=O)n2-c2ccccc2)c1 | 54 | 13 | 116 | 55 | 19 |  |

Continued, in another order:

| Activity [2] [%] | Activity [3] [%] | Activity [4] [%] | Activity [5] [%] | Activity [6] [%] | SMILES | Activity [1] |
| --- | --- | --- | --- | --- | --- | --- |
| 30 | 55 | 19 | 64 | 98 | N#CCn1c2ccccc2c2nc(SCC(=O)NC3CCCCC3)n(-c3ccccc3)c(=O)c21 | Non-toxic |
| 79 | 100 | 92 | 99 | 101 | Cn1c2ccccc2c2nc(SCC(=O)NC3CCCCC3)n(-c3ccccc3)c(=O)c21 | Non-toxic |
| 5 | 1 | 1 | < 1 | < 1 | O=C(CSc1nc2c([nH]c3ccccc32)c(=O)n1CCc1ccccc1)NC1CCCCC1 |  |
| 73 | 95 | 64 | 98 | 114 | O=C(CSc1nc2c([nH]c3ccccc32)c(=O)n1-c1ccccc1)NC1CCCCCCC1 |  |
